Shown are actives, neighbours in structure and some others; about 1.9% of the full set was active somewhere.
b-catenin transl = modulators of beta-catenin nuclear translocation, primary screen, imaging, HeLa cells, immunofluorescence, high-content; nuclear translocation activity, % at 5 µM; 0.3% of 190,000 active;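 active means nuclear translocation activity above 50% at 5 µM, with a well cell count of 50 or more; inconclusive means wells under 50 cells across six images, flagged as toxic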;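 further: per-cell ratio of nuclear to cytoplasmic median beta-catenin stain intensity; plate controls were DMSO negative control for no effect and GSK-3 inhibitor IX positive control for full effect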
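System: Human HeLa cells, endogenous beta-catenin | Compound dosing: 5 µM primary, 0.02–20 µM confirmation | Timing: 24 h compound exposure at 37°C, 5% CO2 | Measured by: Fluorescence imaging of beta-catenin antibody stain plus DAPI | Read-out basis: % activation of per-cell nuclear versus cytoplasmic median beta-catenin signal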
TbHK1 inh = Trypanosoma brucei hexokinase 1 inhibitors, primary screen, biochemical, G6PDH-coupled NADH absorbance, MLSCN library; recombinant TbHK1, G6PDH-coupled NADH A340; inhibition, % at 10 µM; hexokinase 1 [Trypanosoma brucei]; 0.11% of 220,000 active; AID 1430, 2008;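 active means inhibition of 50% or more in the single-dose primary screen; inactive means inhibition below 50%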
Ins promoter up = insulin promoter activators in MIN6 cells, imaging, high-content screening, mouse beta cells; MIN6 insulin promoter-GFP reporter; active compounds read high; z-score at 5 µM; 0.3% of 190,000 active; AID 1625, 2009;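 active means z-score above 3 at 5 µM with at least 500 cells counted in the well; inconclusive means wells under 500 cells, flagged as cytotoxic or low count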
MT stabilize HCS = microtubule stabilizers in HeLa cells, primary screen, imaging, high-content imaging; HeLa tubulin immunostaining HCS, 24 h; share of cells brighter than vehicle mean+2SD; % tubulin-high responders, % at 10 µM; 0.83% of 200,000 active; AID 2205, 2009;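 active means plate Z-score above 3 for both tubulin-high and condensed-nucleus cell shares, with cell loss under 80%, at 10 µM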;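 further: anti alpha tubulin signal scored within the nucleus-defined area of each cell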
Autophagy HCS = autophagy modulators in MEF cells, primary screen, imaging, high-content, MEF GFP-LC3 | 0.98% of 190,000 active | calls only at 10 µM (by protocol) | MEF GFP-LC3 puncta imaging; test concentration mostly 10 µM;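 active means percentage of spot-positive cells more than 3 SD above its plate mean, without a fluorescence outlier flag or 80% toxicity; inconclusive means no clear call, values can overlap the other calls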;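 further: spot-positive cell cutoff set from DMSO-treated cells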
Starred values were filed as active, the others as inactive; i = inactive; u = inconclusive; x = not tested or not shown; + = active, no number.

SMILES	b-catenin transl	TbHK1 inh	Ins promoter up	MT stabilize HCS	Autophagy HCS
O=C(CSc1nc2ncc(Cl)cc2[nH]1)N(Cc1ccccc1)C1CCS(=O)(=O)C1 (configuration not stated)	0	5	-1.8	4	i
O=C(O)C1CCN(C(=O)COc2ccc(Br)cc2)CC1	-2	3	-0.01	7	i
O=C(Cn1cnc2cc([N+](=O)[O-])ccc2c1=O)Nc1ccc(Br)cc1	0	-8	0.22	x	x
COc1ccc(-c2ccnc(-c3ccc(O)cc3)n2)cc1	64*	-1	0.48	12	i
Cc1cnc(NC(=O)CCCc2nc3ccccc3s2)s1	-3	-5	-0.37	6	+
Cc1ccc(OCCn2cnc3cc([N+](=O)[O-])ccc3c2=O)cc1	0	9	-0.06	5	+
CC(C)NC(=O)c1onc(CSc2ccccc2F)c1C(=O)O	0	5	-0.71	3	i
CCOC(=O)c1ccc(NC(=O)Nc2ccon2)cc1	93*	-3	-2.9	x	x
CCc1ccc(NC(=O)COc2ccc(F)cc2C(=O)c2cnn(-c3ccccc3)c2)cc1	0	-1	-1.1	20*	i
COCCN1CN(S(=O)(=O)c2ccccc2)c2nc3ccccc3nc21	x	-13	3.1*	3	i
COc1cccc(-c2nnc3n2N=C(c2cc(OC)ccc2OC)CS3)c1	-2	0	-0.48	4	i
CCOc1ccc2nc(-c3ccccc3)[nH]c2c1	78*	-12	0	42*	i
O=C1CC(c2ccccc2F)c2cc3c(cc2N1)CCC3 (configuration not stated)	131*	2	-0.28	44*	i
CNC(=S)/N=C/NOCc1ccc(Cl)cc1Cl	-3	4	-2.6	5	+
COc1ccc(-c2coc3cc4oc(=O)cc(-c5ccccc5)c4cc23)cc1F	148*	-4	-0.61	17*	i
CC(C)NC(=O)c1ccc(C(C)C)cc1	-1	-5	-0.1	x	x
CN1CCN(Cc2nc(N)nc(Nc3ccc4c(c3)OCCO4)n2)CC1	-3	3	4.7*	4	i
Oc1cccc(C2c3[nH]c4ccccc4c3CCN2Cc2ccoc2)c1 (configuration not stated)	0	-4	x	1	i
Cc1ccc2[nH]c(=O)c(CN(CC3CCCO3)C(=S)Nc3ccccc3)cc2c1 (configuration not stated)	0	-9	x	12*	i
CC(=O)Nc1ccc2c(c1)ncn2-c1ccc(C)cc1	2	4	-0.1	3	i
Nc1nc2nccc(-c3cccnc3)n2n1	2	-11	-0.49	3	i
CCCCOc1ccccc1C1CC(=O)NC2=C1C(=O)CCC2 (configuration not stated)	109*	0	1.2	48*	i
CC(C)OC(=O)/C(=C\c1cccnc1)NC(=O)c1ccccc1	-2	-4	-0.08	1	+
COc1ccc(S(=O)(=O)n2[nH]c(=O)c(CCO)c2C)c([N+](=O)[O-])c1	-1	-2	0.07	2	i
O=[N+]([O-])c1ccc(N/N=C/c2ccc[nH]2)cc1	1	-10	x	2	+
SMILES	b-catenin transl	TbHK1 inh	Ins promoter up	MT stabilize HCS	Autophagy HCS
COc1ccc(-c2csc(/C(C#N)=C/Nc3cc4oc5ccccc5c4cc3OC)n2)cc1	0	-5	x	2	+
CCOC(=O)N1CCC(NC(=O)c2cc(C(=O)Nc3ccc(OC)c(OC)c3)ccc2CO)CC1	2	-3	3.4*	2	i
COc1cc(OC)cc(C(=O)Nc2ccc(-c3nc4ccccc4o3)cc2)c1	-1	-31	-1.6	26	+
CCOC(=O)c1[nH]c(C)c(CN(CCc2ccccc2)S(C)(=O)=O)c1C	0	2	0.53	5	i
CC1COC(C)(CC(=O)NN2C(=O)c3ccccc3C2=O)O1 (configuration not stated)	1	-6	-0.12	3	i
O=C(c1cc(-c2cccs2)nc2ccccc12)N1CCN(c2ccccc2)CC1	25	-11	-0.66	19*	i
O=C(COc1ccccc1[N+](=O)[O-])N/N=C/c1ccc(O)c([N+](=O)[O-])c1	0	-13	0.81	4	i
CCOC(=O)N1CCN(c2c(N3CCN(c4ccccc4F)CC3)c(=O)c2=O)CC1	0	-25	-1.1	x	x
N#Cc1c(C(F)(F)F)cc(=O)[nH]c1SCC(=O)O	-4	-4	0.65	4	i
CCCCCCc1cc2cc(-c3nnc(-c4ccccc4OC)o3)c(=O)oc2cc1O	12	-9	8.9*	3	u
COc1ccc2ccccc2c1/C=N/NC(=S)NCCN1CCOCC1	-1	-21	0	2	i
CC(=O)Nc1ccc(S(=O)(=O)N2CCN(c3cccc(C)c3C)CC2)cc1	5	-3	0.65	14*	i
Cc1ccc(OCc2nnc(SCC(=O)c3ccccc3)n2Cc2ccco2)cc1	-1	4	-0.53	9	i
C/C(=N\NC(=O)c1ccccc1O)c1ccc(Br)s1	0	24	1.2	1	i
COc1ccc(C(=O)NN(C)c2nc(C(F)(F)F)nc3ccccc23)cc1	158*	-6	-2	8	i
CCN(CC)c1ccc(/C=N/N=C(N)N)c(O)c1	77*	-37	1.2	7	+
COc1cccc(-c2cc(C(F)(F)F)c(C#N)c(=O)[nH]2)c1	-1	-14	0.61	6	+
CCCN1C(=O)/C(=C\C=C2\N(CC)c3ccccc3C2(C)C)SC1=S	0	-7	x	27	+
CCn1c(SCC(=O)NC(C)C)nnc1-c1cccs1	-2	-3	x	1	+
Cc1ccccc1-n1ncc2c(SCC(=O)NCc3cccs3)ncnc21	10	2	3.6*	55	i
C=CCn1c(N2CCN(c3ccc(OC)cc3)CC2)nc2c1c(=O)[nH]c(=O)n2C	0	2	-0.84	3	i
COc1cc(N2CCCC2)c(OC)cc1/C=C(/C#N)c1ccc(Br)cc1	0	-15	x	6	u
COc1ccc(CC(=O)NC(C)c2nnc(SCC(=O)Nc3cc(C)ccc3OC)n2C)cc1 (configuration not stated)	0	-1	-0.61	1	i

High-throughput results (PubChem)
